The text below walks through data of ChEMBL document CHEMBL4823271, “Synthesis and structure-activity relationship of new chalcone linked 5-phenyl-3-isoxazolecarboxylic acid methyl esters potentially active against drug resistant Mycobacterium tuberculosis” (Eur J Med Chem, 2021).

Series [1] in a line: Cytotoxicity against African green monkey vero cells assessed as reduction in cell viability measured after 72 hrs by MTT assay. In kind it is cell-based. To be noted: chlorocebus sabaeus. Summed up:
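Vero cells seeded at ~10³ cells/well and grown 24 h at 37 °C, 5% CO₂, then exposed to compound (100 to 5 mg/l) for 72 h. MTT was added […] for 4 h and formazan dissolved in DMSO. CC50 is the lowest concentration giving 50% viability reduction. Doxorubicin was the positive control, run in triplicate.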

Series [2] relates to Mycolicibacterium fortuitum. The experiment in a line: Antimycobacterial activity against Mycobacterium fortuitum ATCC 6841 assessed as visible growth inhibition incubated for 16 to 18 hrs. The series is classed as functional, organism-based. The note with it: time 16-18 hrs.
A short description of series [3]: Selectivity index, ratio of CC50 for African green monkey Vero cells to MIC for Antitubercular activity against Mycobacterium tuberculosis H37Rv. The note with it: read-out: Selectivity Index. In kind it is toxicity. Summed up:
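Selectivity index calculated as Vero CC50 (MTT, 72 h) divided by the H37Rv MIC from the resazurin broth microdilution assay.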

Series [4] relates to Mycobacterium tuberculosis. In words: Antimycobacterial activity against Mycobacterium tuberculosis H37Rv ATCC 27294 assessed as reduction in bacterial growth incubated for […] by broth microdilution assay. In kind it is functional.
Series [5] relates to Mycobacteroides chelonae. In words: Antimycobacterial activity against Mycobacterium chelonae ATCC 35752 assessed as visible growth inhibition incubated for 16 to 18 hrs. The series is classed as functional, organism-based. The note with it: time 16-18 hrs.
Series [6] relates to Mycobacterium tuberculosis. The experiment in a line: Antitubercular activity against Mycobacterium tuberculosis H37Rv assessed as bacterial growth inhibition after 7 days by broth microdilution assay. The note with it: 168 h, dose 0.03-64 µg/ml, time 7 day. In kind it is functional. Summed up: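 Compounds were tested in broth microdilution from 64 downward, incubated 37 °C for 7 days, then resazurin (PrestoBlue) added. MIC is the lowest concentration preventing the blue-to-pink change, run in triplicate, reporting the value obtained at least twice of three.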
Background: Dilution methods test growth across graded concentrations, often in twofold steps.

Series [7] concerns Mycobacteroides abscessus. In words: Antimycobacterial activity against Mycobacterium abscessus ATCC 19977 assessed as visible growth inhibition incubated for 16 to 18 hrs. The series is classed as functional, organism-based. To be noted: time 16-18 hrs.

Each structure is given as a SMILES string. Values after ≈ are worked out from the molar mass of the structure shown. Active and inactive are the calls of the source. No cut-off for these calls is given here.

What is called CC50 is the concentration giving 50% cytotoxicity. What is called MIC is the least concentration at which growth counts as inhibited. `COC(=O)c1cc(-c2cccc(NC(=O)c3ccc(/C=C/C(=O)c4ccc(C)cc4)cc3)c2)on1`: the CC50 at 72 h in series [1] is > 80 µg/mL. Further, the result in series [2], in series [5] and in series [7] was inactive. Besides, the selectivity ratio in series [3] is > 160. For the same molecule, the MIC came to 5 µg/mL (≈ 10.7 µM) in series [4] and 0.5 µg/mL (≈ 1.07 µM) in series [6].

Consider `CO[C@H]1/C=C/O[C@@]2(C)Oc3c(C)c(O)c4c(O)c(c(/C=N/N5CCN(C)CC5)c(O)c4c3C2=O)NC(=O)/C(C)=C\C=C\[C@H](C)[C@H](O)[C@@H](C)[C@@H](O)[C@@H](C)[C@H](OC(C)=O)[C@@H]1C` [RIFAMPIN], for which the values for the minimum inhibitory concentration (MIC) in series [4] and in series [6] were 0.06 µg/mL (≈ 0.0729 µM) and 0.03 µg/mL (≈ 0.0365 µM), respectively.

As for `COC(=O)c1cc(-c2cccc(NC(=O)c3ccc(/C=C/C(=O)c4ccc(Cl)cc4)cc3)c2)on1`, the CC50 at 72 h in series [1] is > 50 µg/mL. Further, the outcome in series [2], in series [5] and in series [7] was inactive. The selectivity ratio in series [3] was > 416. In addition, the MIC in series [4] and in series [6] was 0.12 µg/mL (≈ 0.246 µM) each time.

For `CCOC(=O)c1cc(-c2cccc(NC(=O)c3ccc(/C=C/C(=O)c4ccc(Cl)cc4)cc3)c2)on1`, the 50% cytotoxic concentration (CC50) at 72 h in series [1] is > 80 µg/mL. Moreover, the outcome in series [2], in series [5] and in series [7] was inactive. For the same molecule, the selectivity ratio in series [3] is > 160. Moreover, the MIC in series [4] and in series [6] was 0.5 µg/mL (≈ 0.998 µM) throughout.

As for `COC(=O)c1cc(-c2cccc(NC(=O)c3ccc(/C=C/C(=O)c4ccc(N5CCOCC5)cc4)cc3)c2)on1`, the half-maximal cytotoxic concentration (CC50) at 72 h in series [1] was > 20 µg/mL. Further, the outcome in series [2], in series [5] and in series [7] was inactive. Also, in series [3], the selectivity ratio was > 40. The minimal inhibitory concentration (MIC) stood at 5 µg/mL (≈ 9.3 µM) in series [4] and 0.5 µg/mL (≈ 0.93 µM) in series [6].

`COC(=O)c1cc(-c2cccc(NC(=O)c3ccc(/C=C/C(=O)c4ccc(Cl)cc4Cl)cc3)c2)on1`: in series [1], the 50% cytotoxic concentration (CC50) at 72 h is > 40 µg/mL. Also, the result in series [2], in series [5] and in series [7] was inactive. In addition, the selectivity ratio in series [3] was > 80. Moreover, the MIC in series [4] and in series [6] was 0.5 µg/mL (≈ 0.959 µM) throughout.

For `COC(=O)c1cc(-c2cccc(NC(=O)c3ccc(/C=C/C(=O)c4ccccc4C)cc3)c2)on1`, the CC50 at 72 h in series [1] is > 25 µg/mL. Also, the result in series [2], in series [5] and in series [7] was inactive. Also, the selectivity ratio in series [3] is > 100. The minimal inhibitory concentration (MIC) in series [4] and in series [6] was 0.25 µg/mL (≈ 0.536 µM) each time.

Turning to `CN[C@@H]1[C@H](O[C@H]2[C@H](O[C@H]3[C@H](O)[C@@H](O)[C@H](N=C(N)N)[C@@H](O)[C@@H]3N=C(N)N)O[C@@H](C)[C@]2(O)C=O)O[C@@H](CO)[C@H](O)[C@H]1O` [STREPTOMYCIN], the MIC in series [4] was determined as 2 µg/mL (≈ 3.44 µM); in series [6] it was 0.5 µg/mL (≈ 0.86 µM).

For `COC(=O)c1cc(-c2cccc(NC(=O)c3ccc(/C=C/C(=O)c4ccccc4Cl)cc3)c2)on1`, the CC50 at 72 h in series [1] was > 25 µg/mL. Also, the outcome in series [2], in series [5] and in series [7] was inactive. Moreover, the selectivity ratio in series [3] was > 100. Moreover, the minimum inhibitory concentration (MIC) in series [4] and in series [6] was 0.25 µg/mL (≈ 0.513 µM) in each case.

Consider `COC(=O)c1cc(-c2cccc(NC(=O)c3ccc(/C=C/C(=O)c4cccc(Cl)c4)cc3)c2)on1`, for which the cytotoxic concentration (CC50) at 72 h in series [1] was > 2.5 µg/mL. Further, the result in series [2], in series [5] and in series [7] was inactive. Further, the selectivity ratio in series [3] was > 10. The MIC in series [4] and in series [6] was 0.25 µg/mL (≈ 0.513 µM) in each case.

With `COC(=O)c1cc(-c2cccc(NC(=O)c3ccc(/C=C/C(=O)c4ccc(F)cc4F)cc3)c2)on1`, the cytotoxic concentration (CC50) at 72 h in series [1] was > 40 µg/mL. In addition, the result in series [2], in series [5] and in series [7] was inactive. Moreover, the selectivity ratio in series [3] was > 333. Also, the MIC in series [4] and in series [6] was 0.12 µg/mL (≈ 0.246 µM) each time.

`CCOC(=O)c1cc(/C=C/c2c(Cl)cncc2Cl)on1`: the MIC in series [4] turned out to be 0.5 µg/mL (≈ 1.6 µM); in series [6] it was 0.18 µg/mL (≈ 0.575 µM).

As to `COC(=O)c1cc(-c2cccc(NC(=O)c3ccc(/C=C/C(=O)c4ccc(CC(C)C)cc4)cc3)c2)on1`, the half-maximal cytotoxic concentration (CC50) at 72 h in series [1] is > 10 µg/mL. Besides, the outcome in series [2], in series [5] and in series [7] was inactive. Further, the selectivity ratio in series [3] is > 84. For the same molecule, the MIC in series [4] and in series [6] was 0.12 µg/mL (≈ 0.236 µM) throughout.

Consider `COC(=O)c1cc(-c2cccc(NC(=O)c3ccc(/C=C/C(=O)c4ccc(C)c(F)c4)cc3)c2)on1`, for which the half-maximal cytotoxic concentration (CC50) at 72 h in series [1] is > 50 µg/mL. Also, the outcome in series [2], in series [5] and in series [7] was inactive. Also, the selectivity ratio in series [3] is > 25. Besides, the MIC in series [6] is 2 µg/mL (≈ 4.13 µM).

On to `COC(=O)c1cc(-c2cccc(NC(=O)c3ccc(/C=C/C(=O)c4cccc(Br)c4)cc3)c2)on1`, for which the cytotoxic concentration (CC50) at 72 h in series [1] was > 100 µg/mL. Moreover, the outcome in series [2], in series [5] and in series [7] was inactive. The selectivity ratio in series [3] was > 25. For the same molecule, the MIC in series [6] was 4 µg/mL (≈ 7.53 µM).

As for `COC(=O)c1cc(-c2cccc(NC(=O)c3ccc(/C=C/C(=O)c4cccc(OC)c4)cc3)c2)on1`, the half-maximal cytotoxic concentration (CC50) at 72 h in series [1] was > 100 µg/mL. Also, the outcome in series [2], in series [5] and in series [7] was inactive. Moreover, in series [3], the selectivity ratio is > 50. Further, in series [6], the minimum inhibitory concentration (MIC) came to 2 µg/mL (≈ 4.15 µM).

On to `COC(=O)c1cc(-c2cccc(NC(=O)c3ccc(/C=C/C(=O)c4ccc([N+](=O)[O-])cc4)cc3)c2)on1`, for which the CC50 at 72 h in series [1] is > 20 µg/mL. The outcome in series [2], in series [5] and in series [7] was inactive. In series [3], the selectivity ratio was > 10. In series [6], the MIC was determined as 2 µg/mL (≈ 4.02 µM).

With `COC(=O)c1cc(-c2cccc(NC(=O)c3ccc(/C=C/C(=O)c4cccc(C(F)(F)F)c4)cc3)c2)on1`, the 50% cytotoxic concentration (CC50) at 72 h in series [1] was > 20 µg/mL. Also, the result in series [2], in series [5] and in series [7] was inactive. For the same molecule, the selectivity ratio in series [3] is > 20. In addition, the minimum inhibitory concentration (MIC) in series [6] worked out at 1 µg/mL (≈ 1.92 µM).

Take `COC(=O)c1cc(-c2cccc(NC(=O)c3ccc(/C=C/C(=O)c4cc(F)ccc4F)cc3)c2)on1`: in series [1], the half-maximal cytotoxic concentration (CC50) at 72 h is > 40 µg/mL. Moreover, the result in series [2], in series [5] and in series [7] was inactive. Moreover, the selectivity ratio in series [3] is > 40. Further, in series [6], the MIC was found to be 1 µg/mL (≈ 2.05 µM).

`COC(=O)c1cc(-c2cccc(NC(=O)c3ccc(/C=C/C(=O)c4ccc(OC)cc4OC)cc3)c2)on1`: the half-maximal cytotoxic concentration (CC50) at 72 h in series [1] is > 50 µg/mL. In addition, the outcome in series [2], in series [5] and in series [7] was inactive. Moreover, the selectivity ratio in series [3] was > 200. Moreover, the minimum inhibitory concentration (MIC) in series [4] and in series [6] was 0.25 µg/mL (≈ 0.488 µM) each time.

Turning to `COC(=O)c1cc(-c2cccc(NC(=O)c3ccc(/C=C/C(=O)c4ccc5c(c4)OCO5)cc3)c2)on1`, the half-maximal cytotoxic concentration (CC50) at 72 h in series [1] was > 40 µg/mL. The outcome in series [2], in series [5] and in series [7] was inactive. Further, the selectivity ratio in series [3] was > 20. Besides, the MIC in series [6] is 2 µg/mL (≈ 4.03 µM).

For the molecule `COC(=O)c1cc(-c2cccc(NC(=O)c3ccc(C4OC4C(=O)c4ccc(Cl)cc4)cc3)c2)on1` (configuration not stated), the 50% cytotoxic concentration (CC50) at 72 h in series [1] was > 20 µg/mL. In addition, the outcome in series [2], in series [5] and in series [7] was inactive. In addition, the selectivity ratio in series [3] is > 5. For the same molecule, in series [6], the MIC came out at 4 µg/mL (≈ 7.95 µM).

Turning to `NNC(=O)c1ccncc1` [ISONIAZID], the MIC in series [4] and in series [6] was 0.03 µg/mL (≈ 0.219 µM) in each case.

For `COC(=O)c1cc(-c2cccc(NC(=O)c3ccc(/C=C/C(=O)c4ccccc4Br)cc3)c2)on1`, in series [1], the CC50 at 72 h was > 40 µg/mL. Moreover, the result in series [2], in series [5] and in series [7] was inactive. For the same molecule, the selectivity ratio in series [3] was > 40. Further, in series [6], the minimal inhibitory concentration (MIC) came to 1 µg/mL (≈ 1.88 µM).

`CC[C@@H](CO)NCCN[C@@H](CC)CO` [ETHAMBUTOL]: the MIC in series [4] and in series [6] was 1 µg/mL (≈ 4.89 µM) in each case.

With `COC(=O)c1cc(-c2cccc(NC(=O)c3ccc(OCc4ccc(Cl)cc4)cc3)c2)on1`, the cytotoxic concentration (CC50) at 72 h in series [1] is > 80 µg/mL. Moreover, the outcome in series [2], in series [5] and in series [7] was inactive. The selectivity ratio in series [3] is > 80. For the same molecule, the MIC in series [6] was 1 µg/mL (≈ 2.16 µM).
